Source: paper PMC9585524 (ACS Bio & Med Chem Au, 2022)
“Also recorded” adds a separate entry of the source.

Tests used:
SphK2 in U937 cells = test: FTY720-P levels in U937 cells; type: cell-based, human; details: 1 μM FTY720 and 14c at 30–1000 nM, Figure 5B, duplicate
Procedure, shortened: (§1)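 U937 cells were grown in RPMI 1640 with 10% FBS, then moved to 0.5% FBS for 24 h. They were treated 2 h with test compound (30–1000 nM) plus 1 μM FTY720. Pellets (2–3 × 10^6 cells) were extracted in methanol/chloroform with deuterated internal standards and base-treated. S1P and FTY720-P were measured by LC-MS/MS, in duplicate.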

blood S1P = test: Blood S1P in C57BL/6 mice after a single intraperitoneal dose, LC-MS/MS; type: in vivo; details: for S1P levels in blood: 5 mg/kg single intraperitoneal injection
Procedure, shortened: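 Male C57BL/6J mice in groups of four received 5 mg/kg test compound i.p. in 2% hydroxypropyl-β-cyclodextrin, and controls got an equal volume of vehicle. Blood was drawn at set times, with the earliest 1–2 min post-dose. Whole blood (10 μL) was extracted in methanol/chloroform with d7-S1P/d7-sphingosine internal standards (48 °C, 16 h), then treated with KOH/methanol. S1P was quantified by LC-MS/MS MRM (380.4 → 264.4).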

U937 cells = test: S1P levels in U937 cells by LC-MS/MS; type: cell-based, human; details: varying concentrations of 14c, 2 h, Figure 5A, duplicate
Procedure, shortened: as §1

hSphK2 = target: T1, hSphK2 (Homo sapiens, UniProt Q9NRA0); type: biochemical
T1 sequence (Q9NRA0 1-618 isoform Q9NRA0-2): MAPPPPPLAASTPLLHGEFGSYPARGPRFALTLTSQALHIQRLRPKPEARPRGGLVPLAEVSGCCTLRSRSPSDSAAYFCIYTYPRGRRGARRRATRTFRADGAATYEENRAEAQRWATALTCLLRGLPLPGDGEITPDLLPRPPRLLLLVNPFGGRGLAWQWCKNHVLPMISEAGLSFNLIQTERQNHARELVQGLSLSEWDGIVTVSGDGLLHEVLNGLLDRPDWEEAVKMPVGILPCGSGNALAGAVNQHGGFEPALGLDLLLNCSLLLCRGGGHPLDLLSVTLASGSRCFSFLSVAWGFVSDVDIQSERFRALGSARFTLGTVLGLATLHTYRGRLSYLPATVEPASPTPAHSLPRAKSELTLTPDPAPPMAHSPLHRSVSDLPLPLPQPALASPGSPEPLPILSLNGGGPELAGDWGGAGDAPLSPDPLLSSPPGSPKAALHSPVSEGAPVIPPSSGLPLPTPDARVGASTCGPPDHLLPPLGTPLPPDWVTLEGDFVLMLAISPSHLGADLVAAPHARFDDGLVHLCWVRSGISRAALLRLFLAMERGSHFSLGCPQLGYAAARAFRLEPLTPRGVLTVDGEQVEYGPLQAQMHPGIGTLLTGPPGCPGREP

estrogen receptors = details: cited from earlier work

Row | Compound | FTY720-P levels in U937 cells (SphK2 in U937 cells) | S1P levels in blood (blood S1P; 4 h post dosing) | S1P levels in blood (blood S1P; after 24 h) | circulating (blood) S1P levels (blood S1P; mice, 5 mg/kg, overall statement) | S1P levels in U937 cells (U937 cells) | selectivity for SphK2 over SphK1 (hSphK2) [fold] | action at estrogen receptors (estrogen receptors)
1 | Cl.N=C(N)N1CCC[C@H]1c1nc(-c2ccc(CCC3CCCCC3)c(C(F)(F)F)c2)no1 [14c, (S)-2-(3-(4-(2-Cyclohexylethyl)-3-(trifluoromethyl)phenyl)-1,2,4-oxadiazol-5-yl)pyrrolidine-1-carboximidamide Hydrochloride] | concentration-dependent decrease | doubling | returning close to baseline | sustained increase; also recorded: profound increases | dose-dependent decrease | ~200 | –
2 | O=C(NCc1ccncc1)C12CC3CC(C1)CC(c1ccc(Cl)cc1)(C3)C2 [compound 1] | – | – | – | – | – | – | tamoxifen-mimetic
